In ChEMBL document CHEMBL2417498, “Design and synthesis of 6,7-methylenedioxy-4-substituted phenylquinolin-2(1H)-one derivatives as novel anticancer agents that induce apoptosis with cell cycle arrest at G2/M phase” (Bioorg Med Chem, 2013):
pIC50: −log10 of the molar value.

Tests used:
[1] = Cytotoxicity against human H460 cells after 48 hrs by MTT assay; type: functional, cell-based; conditions: NCI-H460, 48 h
Summary of the method: (§1)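 Log-phase tumour cells grown in RPMI-1640 with 10% FBS, penicillin/streptomycin and 1% L-glutamine at 37 °C, 5% CO2. Cells treated with vehicle or a range of concentrations for 48 h. Growth measured by MTT reduction, absorbance at 570 nm. IC50 is the concentration giving 50% proliferation inhibition, from 3 independent experiments.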

[2] = system: HL-60; experiment: Cytotoxicity against human HL60 cells after 48 hrs by MTT assay; type: functional, cell-based; conditions: HL-60, 48 h; summary of the method: as §1
[3] = Cytotoxicity against human 2774 cells after 48 hrs by MTT assay; type: functional, cell-based
[4] = Cytotoxicity against human Hep3B cells after 48 hrs by MTT assay; type: functional, cell-based, Hep 3B2
Summary of the method: (§2)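 Detroit 551 normal skin cells and Hep 3B hepatoma cells grown in DMEM with 10% FBS, penicillin/streptomycin and 1% L-glutamine at 37 °C, 5% CO2. Log-phase cells treated with vehicle or a range of concentrations for 48 h. MTT reduction read at 570 nm. IC50 (50% proliferation inhibition) taken from 3 independent experiments.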

[5] = system: MCF7; experiment: Cytotoxicity against human MCF7 cells after 48 hrs by MTT assay; type: functional, cell-based; conditions: MCF7, 48 h; summary of the method: as §1
[6] = system: COLO 205; experiment: Cytotoxicity against human COLO205 cells after 48 hrs by MTT assay; type: functional, cell-based; conditions: COLO 205, 48 h; summary of the method: as §1
[7] = system: A498; experiment: Cytotoxicity against human A498 cells after 48 hrs by MTT assay; type: functional, cell-based; conditions: A498, 48 h; summary of the method: as §1
[8] = system: Detroit 551; experiment: Cytotoxicity against human Detroit 551 cells after 48 hrs by MTT assay; type: cell-based; conditions: Detroit 551, 48 h; summary of the method: as §2
[9] = system: SK-OV-3; experiment: Cytotoxicity against human SKOV3 cells after 48 hrs by MTT assay; type: functional, cell-based; conditions: SK-OV-3, 48 h; summary of the method: as §1

Row | Compound | pIC50 [1] | pIC50 [2] | pIC50 [3] | pIC50 [4] | pIC50 [5] | pIC50 [6] | pIC50 [7] | pIC50 [8] | pIC50 [9]
1 | COc1cc([C@@H]2c3cc4c(cc3[C@@H](O[C@@H]3O[C@@H]5CO[C@@H](C)O[C@H]5[C@H](O)[C@H]3O)[C@H]3COC(=O)[C@H]23)OCO4)cc(OC)c1O [ETOPOSIDE] | 6.00 | 5.26 | – | – | – | – | – | – | –
2 | COc1ccc(-c2cc(=O)[nH]c3cc4c(cc23)OCO4)cc1 | < 4.70 | < 4.70 | < 4.52 | < 4.70 | < 4.52 | < 4.30 | < 4.60 | < 4.70 | 4.57
3 | O=c1cc(-c2ccccc2F)c2cc3c(cc2[nH]1)OCO3 | < 4.00 | < 4.00 | 4.58 | < 4.00 | < 4.52 | < 4.30 | < 4.30 | < 4.00 | < 4.52
4 | COc1cccc(-c2cc(=O)[nH]c3cc4c(cc23)OCO4)c1 | < 5.00 | < 5.00 | 4.81 | < 5.00 | 4.83 | 4.40 | < 4.30 | < 5.00 | 4.61
5 | COc1ccc(OC)c(-c2cc(=O)[nH]c3cc4c(cc23)OCO4)c1 | 5.00 | 5.46 | 5.19 | 5.00 | 5.43 | 5.21 | 4.54 | < 4.00 | 4.70
6 | O=c1cc(-c2cccc(F)c2)c2cc3c(cc2[nH]1)OCO3 | < 4.70 | < 4.70 | 4.61 | < 4.70 | < 4.52 | < 4.30 | < 4.30 | < 4.70 | < 4.52
7 | COc1cc(-c2cc(=O)[nH]c3cc4c(cc23)OCO4)cc(OC)c1OC | 5.12 | 5.64 | 5.68 | 5.30 | 5.35 | < 4.30 | < 4.30 | < 4.60 | 6.03
8 | COc1ccc(-c2cc(=O)[nH]c3cc4c(cc23)OCO4)cc1OC | 4.84 | 5.39 | 5.18 | 4.84 | 4.84 | 4.77 | 4.59 | 4.63 | 5.19
9 | COc1cc(OC)cc(-c2cc(=O)[nH]c3cc4c(cc23)OCO4)c1 | < 5.00 | 5.54 | 5.08 | < 5.00 | < 4.52 | < 4.30 | 4.93 | < 5.00 | < 4.52
10 | COc1cc(OC)c(-c2cc(=O)[nH]c3cc4c(cc23)OCO4)c(OC)c1 | 4.17 | 4.12 | < 4.52 | < 4.00 | 4.68 | 4.43 | < 4.30 | < 4.00 | < 4.52
11 | O=c1[nH]cc(F)c(=O)[nH]1 [FLUOROURACIL] | 4.57 | 4.65 | – | – | – | – | – | – | –
12 | O=c1cc(-c2ccc(F)cc2)c2cc3c(cc2[nH]1)OCO3 | < 4.70 | < 4.22 | 4.75 | < 4.70 | < 4.52 | < 4.30 | < 4.30 | < 4.70 | < 4.52
13 | COc1ccccc1-c1cc(=O)[nH]c2cc3c(cc12)OCO3 | < 4.60 | 5.00 | 4.73 | 4.63 | 4.57 | 4.74 | 5.01 | < 4.60 | 4.58
14 | COc1cccc(OC)c1-c1cc(=O)[nH]c2cc3c(cc12)OCO3 | < 4.00 | < 4.00 | < 4.52 | < 4.00 | 4.53 | < 4.30 | < 4.30 | < 4.00 | < 4.52
15 | O=c1cc(-c2ccccc2)c2cc3c(cc2[nH]1)OCO3 | < 4.30 | < 4.30 | < 4.52 | < 4.30 | 4.73 | < 4.30 | 4.37 | < 4.30 | < 4.52
